Source: PubChem
MrgX1 agonist: agonists of human MrgX1 receptor; B-score at 10 µM; 310,000 compounds, 0.44% hits; Q96LB2; MrgX1-HEK293 cells, Fluo-4 calcium fluorescence, agonist mode; stronger effect = higher value;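 active means calcium response B-score plate-corrected fluorescence ratio at least 3 library SD, with starting fluorescence B-score inside 5 SD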
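System: HEK293 cells stably expressing human MrgX1 receptor; Dosing: test compound in the initial addition of three; Schedule: overnight plating, then 30 min 37 °C plus 30 min room-temperature dye loading; Detection: kinetic calcium dye fluorescence, Fluo-4 NW; Controls: per-plate positive and negative controls for Z′ factor.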
RGS4 block: inhibitors of human RGS4 | P49798 | HEK293 M3R/RGS4 inducible, Fluo-4 calcium flux; stronger effect = higher value; triggered by carbachol at its EC20 | B-score at 10 µM | 310,000 compounds, 0.45% hits;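 active means B-score, a plate-corrected calcium signal, over three deviations above library mean, with baseline fluorescence within five deviations of library mean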;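 further: RGS4 expression induced by doxycycline in cells with stable M3 receptor; B-score is computed from the integrated fluorescence ratio over baseline after carbachol; higher B-score means a larger calcium signal and so more RGS4 inhibition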
MrgX1 antagonist: blocks BAM8-22 activation of human MrgX1 receptor | Q96LB2 | 310,000 compounds, 1.3% hits | MRGX1-HEK293 calcium flux, Fluo-4, BAM8-22 antagonism; stronger effect = lower value | AID 588676 | B-score at 10 µM;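 active means calcium-response B-score plate-corrected more than 3 library SD below zero, starting fluorescence within 5 deviations, no agonist response on first addition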;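 further: peak minus trough fluorescence over baseline after final BAM8-22 challenge near maximal dose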
RGS4 pot: potentiators or activators of RGS4; HEK293 M3R/inducible RGS4, carbachol calcium flux Fluo4; stronger effect = lower value; 310,000 compounds, 0.92% hits; AID 463111; B-score at 10 µM;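 active means B-score of the integrated calcium signal more than 4 SD below the library mean, with starting fluorescence not abnormally high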;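 further: negative B-score means reduced calcium response which marks RGS4 activation or potentiation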
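System – HEK293 FlpIn-TREx cells, stable M3R, doxycycline-inducible RGS4 · Reagent – ECmax carbachol challenge · Times – compound preincubation 20 min at room temperature before agonist · Technique – Fluo4 fluorescence kinetic imaging of calcium · Measure – B score of integrated Fluo4 ratio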
MrgX1 allo act: human MrgX1 positive allosteric modulation, primary screen; MrgX1-HEK293, Fluo-4 calcium flux, FDSS; stronger effect = higher value; B-score at 10 µM; Q96LB2; AID 588675; 310,000 compounds, 0.63% hits;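 active means plate-corrected calcium response at least 3 library SD above typical, normal starting fluorescence, not activating the receptor alone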;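 further: compound read alongside a low EC10 to EC30 dose of BAM8-22 agonist; peak minus trough fluorescence over baseline measured at the second addition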
KCC2 mod: modulates chloride dependent transport by human KCC2 | AID 1456 | 190,000 compounds, 2.2% hits | Q9H2X9 | KCC2 cells, thallium flux FluoZin-2 fluorescence | B-score of Tl+ flux slope (higher = more flux/activation; lower = inhibition) at 10 µM;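 active means thallium flux slope and its plate-corrected score both differing from the plate sample mean at a set confidence after two filtering rounds, in either direction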;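 further: slope of fluorescence scaled to starting intensity during 10 to 20 s after thallium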
Target sequence (Q9H2X9 whole entry, looked up): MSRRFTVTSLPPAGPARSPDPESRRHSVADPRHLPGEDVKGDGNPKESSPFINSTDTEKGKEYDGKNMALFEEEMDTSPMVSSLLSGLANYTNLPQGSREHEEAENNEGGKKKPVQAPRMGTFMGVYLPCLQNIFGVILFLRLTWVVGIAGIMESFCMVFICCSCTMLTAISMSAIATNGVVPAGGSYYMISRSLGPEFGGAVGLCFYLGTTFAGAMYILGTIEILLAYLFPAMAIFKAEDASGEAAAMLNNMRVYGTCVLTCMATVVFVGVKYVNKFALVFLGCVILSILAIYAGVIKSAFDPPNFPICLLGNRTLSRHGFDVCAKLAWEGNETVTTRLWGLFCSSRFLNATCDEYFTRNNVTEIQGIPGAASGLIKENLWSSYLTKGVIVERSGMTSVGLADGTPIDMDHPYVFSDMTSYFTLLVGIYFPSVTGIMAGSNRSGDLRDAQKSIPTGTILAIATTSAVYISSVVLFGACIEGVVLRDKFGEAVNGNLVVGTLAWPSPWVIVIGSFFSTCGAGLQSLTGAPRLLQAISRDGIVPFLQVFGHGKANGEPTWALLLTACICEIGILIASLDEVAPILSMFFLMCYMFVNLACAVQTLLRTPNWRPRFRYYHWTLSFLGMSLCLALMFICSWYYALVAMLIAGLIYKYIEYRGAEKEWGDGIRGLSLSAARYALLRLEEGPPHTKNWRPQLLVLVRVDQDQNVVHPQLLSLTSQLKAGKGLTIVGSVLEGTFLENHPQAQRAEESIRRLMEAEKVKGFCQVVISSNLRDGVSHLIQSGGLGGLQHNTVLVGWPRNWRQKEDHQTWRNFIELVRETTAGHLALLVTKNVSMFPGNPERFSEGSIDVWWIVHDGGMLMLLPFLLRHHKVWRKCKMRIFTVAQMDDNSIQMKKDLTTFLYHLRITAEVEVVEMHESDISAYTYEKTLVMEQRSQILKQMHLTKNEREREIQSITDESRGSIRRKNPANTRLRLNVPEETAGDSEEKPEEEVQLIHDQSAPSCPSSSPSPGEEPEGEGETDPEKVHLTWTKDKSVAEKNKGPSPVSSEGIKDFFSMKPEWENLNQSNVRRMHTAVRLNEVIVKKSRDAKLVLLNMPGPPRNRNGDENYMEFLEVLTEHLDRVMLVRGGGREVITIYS
RGS4 activ val: confirmation of RGS4 activators; AID 602282; shares compounds with RGS4 pot; HEK293 M3R/RGS4 inducible, carbachol calcium flux Fluo4; 1,100 compounds, 89% hits; inhibition, % at 10 µM;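 active means inhibition above 3 SD of the buffer control wells, cut at about 41% in these data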;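 further: signal is the integrated peak-minus-minimum Fluo4 fluorescence over baseline ratio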
M3R Ca counter: RGS4 activator counter-screen hit in non-induced cells | 1,100 compounds, 82% hits | inhibition, % at 10 µM | AID 602283 | HEK293 M3R non-induced RGS4, Fluo4 calcium flux; after carbachol challenge at its EC90 | shares compounds with RGS4 pot;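 active means inhibition exceeding 3 SD of buffer-only control wells, cut at about 26% in these data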;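 further: percent drop in integrated peak-minus-baseline over baseline Fluo4 ratio after carbachol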
RGS4 block valid: RGS4 inhibitor validation; shares compounds with RGS4 block; 1,700 compounds, 65% hits; calcium response, % at 10 µM; HEK293 M3R/RGS4, carbachol calcium Fluo-4 fluorescence; carbachol added at its EC20; 0 = buffer wells, 100 = carbachol control;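 active means duplicate-averaged calcium response above the buffer-only control mean plus 5 SD of those controls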;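 further: integrated fluorescence ratio F max minus min over baseline F0; higher response in RGS4-induced cells means RGS4 inhibition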
M3R Ca ctr: counter-screen for RGS4 inhibitors: effect in non-induced cells; shares compounds with RGS4 block; HEK293 M3R non-induced, carbachol calcium Fluo-4; submaximal (EC20) carbachol stimulus; buffer wells 0%, carbachol control wells 100%; activity (percent), % at 10 µM; 1,900 compounds, 20% hits; AID 493000; call rule not given here;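 further: RGS4 induction absent so cells express M3R without RGS4; higher means more calcium signal and flags a non-specific hit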
M3R basal Ca ctr: signal in non-induced cells without carbachol, RGS4 inhibitor counter-screen; 1,900 compounds, 22% hits; shares compounds with RGS4 block; calcium response (agonist-mode artifact), % at 10 µM; HEK293 M3R/RGS4 non-induced, Fluo-4 calcium, no carbachol; normalised: buffer wells 0%, carbachol wells 100%;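 active means duplicate-averaged calcium rise in uninduced cells above buffer wells' mean plus 5 SD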
MrgX1 PAM conf: reconfirmed allosteric activator of human MrgX1 receptor. shares compounds with MrgX1 allo act. MrgX1-HEK293, Fluo-4 calcium fluorescence, FDSS. activation (ratio percentage), % at 10 µM. 1,200 compounds, 13% hits. AID 602413;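 active means ratio at least 3 SD above the weak peptide control, stable starting fluorescence, no direct agonism earlier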;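 further: compound followed by low BAM8-22 agonist challenge near EC20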
MrgX1 ant reconf: human MrgX1 receptor antagonism, re-confirmation screen | shares compounds with MrgX1 antagonist | MrgX1-HEK293, BAM8-22 calcium flux, Fluo-4; stronger effect = lower value | remaining BAM8-22 calcium response % of control (stronger effect = lower value), % at 10 µM | 2,300 compounds, 19% hits | AID 602420;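 active means remaining agonist calcium response no higher than 100% minus 3 SD of agonist-only control wells, with starting fluorescence near control levels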;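 further: agonist BAM8-22 given at a near maximal EC90 to ECmax level; peak minus minimum fluorescence divided by baseline after agonist addition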
HEK293 Ca flux: counter-screen for MrgX1 antagonists: effect in parental HEK293 cells; shares compounds with MrgX1 antagonist; Fluo-4 calcium fluorescence, FDSS; fluorescence ratio F(max-min)/F0 at 10 µM; 4,000 compounds, 2% hits; AID 624111;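 active means duplicate-averaged calcium fluorescence ratio at least three times the standard deviation of buffer wells, a nonspecific response in parental cells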
HEK293 Ca counter: MrgX1 allosteric activator counter-screen hit in parental HEK293 cells | 4,000 compounds, 0.4% hits | fluorescence ratio F(max-min)/F0 at 10 µM | shares compounds with MrgX1 antagonist | parental HEK293 calcium flux, Fluo-4 fluorescence ratio; stronger effect = higher value | AID 624114;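 active means calcium fluorescence ratio, averaged over duplicates, at least 3 SD of the buffer-well ratio, meaning a nonspecific response in receptor-free cells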;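 further: untransfected parental HEK293 lacking MrgX1 used as counterscreen for MrgX1 allosteric activators; fluorescence change taken during the second addition on a kinetic imager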
HEK293 Ca cntr2: activity in parental HEK293 cells lacking MrgX1 receptor | shares compounds with MrgX1 antagonist | Fluo-4 calcium fluorescence (FDSS); stronger effect = higher value | fluorescence ratio F(max-min)/F0 at 10 µM | 4,000 compounds, 8.7% hits;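 active means calcium fluorescence ratio at least three times the spread of buffer wells, meaning a non-specific response in parental cells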
Active calls of the source: *; i = inactive; · = no result shown. Hits are enriched below; roughly 4.7% of the tested compounds scored in any of these assays.

SMILES	MrgX1 agonist	RGS4 block	MrgX1 antagonist	RGS4 pot	MrgX1 allo act	KCC2 mod	M3R Ca ctr	M3R basal Ca ctr	others
Cc1[nH]n(-c2ncc(-c3ccccc3)s2)c(=O)c1C(c1ccc(Br)cc1)C(C#N)C#N (configuration not stated)	i	16.3*	-6.8*	i	i	-2.5	i	51.0%*	RGS4 block valid=50.0%*
Cc1cccc(C(=O)OCC(=O)c2cccc(Br)c2)c1O	i	i	i	i	i	·	·	·
Cc1cccc(-n2ccc(=O)c(C(=O)Nc3ccc(S(=O)(=O)Nc4onc(C)c4C)cc3)n2)c1	i	4.68*	i	i	i	·	i	i	RGS4 block valid=7.0%*
Cc1nc(Nc2nc(CSc3nc4ccccc4[nH]3)cc(=O)[nH]2)nc2ccccc12	i	i	-5.17*	-13*	i	-2.31	·	·	RGS4 activ val=61.5*;M3R Ca counter=0.0;MrgX1 ant reconf=82.7%*;HEK293 Ca flux=i;HEK293 Ca counter=i;HEK293 Ca cntr2=i
c1ccc(-c2csc(Nc3ccccn3)n2)cc1	i	i	i	i	i	·	i	i	RGS4 block valid=i
CSCC[C@H](NC(=O)[C@@H]1Cc2ccccc2CN1)C(=O)NC(C)c1ccccc1 (some centres not stated)	i	i	i	i	i	·	·	·
COc1ccc(OC)c(NC(=O)C2CCN(C(=O)c3cccs3)CC2)c1	i	i	i	i	i	-0.0687	·	·
CCOCCCNC(=O)CN1C(=O)COc2ccc(S(=O)(=O)N3CCCCCC3)cc21	i	i	i	i	i	·	i	i	RGS4 block valid=i
O=C(NCc1cccnc1)c1ccc(Br)s1	i	i	i	i	i	0.262	·	·
O=c1c(Cl)c(Cl)cnn1Cc1nnc(-c2ccccc2Br)o1	·	72.2*	·	i	·	-1.42	42.5%*	i	RGS4 block valid=142.5%*
CCN(CC)CC#CC(OC)(c1ccccc1)c1ccccc1	i	i	i	-9.68*	8.03*	-1.28	·	·	RGS4 activ val=92.5*;M3R Ca counter=88.3*;MrgX1 PAM conf=i;HEK293 Ca flux=i;HEK293 Ca counter=i;HEK293 Ca cntr2=i
CCc1cccc(C)c1NC(=O)C1CCN(c2nn3c(=O)cc(C)nc3s2)CC1	i	i	i	i	i	·	·	·
O=C(Nc1ccc(C(=O)N2CCCCC2)cc1)Nc1cccc(Cl)c1	i	i	i	i	i	·	·	·
C=CCn1c(SCCN2CCCC2)nc2c([nH]c3ccccc32)c1=O	i	i	-4.59*	-8.45*	i	-1.14	·	·	RGS4 activ val=63.5*;M3R Ca counter=0.0;MrgX1 ant reconf=i;HEK293 Ca flux=i;HEK293 Ca counter=i;HEK293 Ca cntr2=i
COc1ccccc1-c1c(C#N)c(N)nc2c1CCc1ccccc1-2	i	i	i	-7.57*	12.4*	-0.191	·	·	RGS4 activ val=89.0*;M3R Ca counter=51.8*;MrgX1 PAM conf=i;HEK293 Ca flux=i;HEK293 Ca counter=i;HEK293 Ca cntr2=i
CCn1cc([N+](=O)[O-])c(C(=O)N2N=C(c3ccc4ccccc4c3)CC2c2ccccc2O)n1 (configuration not stated)	i	i	i	i	i	-0.189	i	i
CC(C)(C)OC1NS(=O)(=O)OCC1NCOC(Cl)(Cl)Cl (configuration not stated)	i	19.2*	i	i	i	·	39.5%*	22.5%*	RGS4 block valid=26.0%*
Cc1ccc(C(=O)N/C(=C\c2ccc(Br)cc2)c2nc(=S)[nH][nH]2)cc1	i	i	i	i	i	-0.48	i	11.0%*
O=C(Nc1ccc(Cl)cc1)c1ccc2ncsc2c1	i	i	i	i	i	·	·	·
N/C(=N\OC(=O)c1ccc2c(c1)OCO2)c1ccncc1	i	i	i	i	i	0.466	·	·
O=C(O)c1ccccc1C(=O)Nc1n[nH]c(=S)s1	i	i	i	i	i	-0.391	·	·
CCOC(=O)c1cccc(Nc2nc(-c3cccnc3)nc3ccccc23)c1	i	i	-4.58*	-8.06*	i	-0.337	·	·	RGS4 activ val=57.0*;M3R Ca counter=0.0;MrgX1 ant reconf=i;HEK293 Ca flux=i;HEK293 Ca counter=i;HEK293 Ca cntr2=i
CCc1nc2ccccc2c(C(=O)O)c1C	i	i	i	i	i	0.536	·	·
Cc1cc2nc(CS)[nH]c2cc1C	i	5.92*	i	i	i	·	i	i	RGS4 block valid=28.0%*
CCOC(=O)C(=Cc1ccc(-n2ccnc2)cc1)C(=O)OCC	i	13.1*	i	i	i	-0.441	i	i	RGS4 block valid=18.5%*
Cc1nc(Sc2ccccc2)c(C#N)cc1-c1ccccc1	i	i	i	-10.2*	6.79*	0.0581	·	·	RGS4 activ val=94.0*;M3R Ca counter=63.3*;MrgX1 PAM conf=i;HEK293 Ca flux=i;HEK293 Ca counter=i;HEK293 Ca cntr2=i
